In ChEMBL document CHEMBL3259808, “Optimization of antitrypanosomatid agents: identification of nonmutagenic drug candidates with in vivo activity” (J Med Chem, 2014):
Each block holds one compound with its values, some of them ahead of it.

How the values were obtained:
[1] = tested on: Trypanosoma cruzi; test: Antitrypanosomal activity against Trypanosoma cruzi Tulahuen 2 epimastigotes assessed as growth inhibition after 5 days; format: functional, organism-based; settings: Trypanosoma cruzi, Tulahuen 2, 120 h
Method in brief: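 Epimastigotes were grown axenically at 28 °C in BHI-tryptose with 5% FBS and seeded from a 5–7 day culture at 1 × 10⁶ cells/mL. Drug from a DMSO stock was added (final DMSO ≤0.4%; the control contained 0.4% DMSO). Duplicates were run. A600 was read at day 5, and % inhibition was calculated relative to day-0 and control readings. IC50 = concentration that halves the absorbance ratio.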

[2] = Cytotoxicity against African green monkey Vero cells assessed as growth inhibition at 25 uM after 48 hrs by MTT assay relative to control; format: cell-based; settings: chlorocebus sabaeus, read-out: GI
Method in brief: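 VERO cells were exposed to serial dilutions in fresh medium of compounds dissolved in DMSO, for 48 h at 37 °C in 5% CO₂. A DMSO (<0.1%) negative control was included. Growth inhibition was read by MTT at 570 nm; nifurtimox was the positive control.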

[3] = tested on: Salmonella typhimurium; test: Mutagenic activity in Salmonella typhimurium TA98 at 3.1 to 250 ug/plate by Ames test in presence of mouse liver S9 fraction; format: toxicity, organism-based; settings: salmonella enterica subsp. enterica serovar typhimurium
Method in brief: (§1)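 Ames plate-incorporation assay with S. typhimurium TA98 in Vogel-Bonner E minimal glucose agar. Toxicity toward the bacteria was checked first. DMSO solutions were run in triplicate at five consecutive third-dilutions, starting at the highest non-toxic dose. Positive controls were 4-nitro-o-phenylenediamine (20.0 μg/plate) and 2-aminofluorene (10.0 μg/plate); DMSO was the negative control. Revertants were counted manually. A compound was called mutagenic when revertants were at least twice the negative control at two or more consecutive doses.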

[4] = tested on: Trypanosoma cruzi; test: Antitrypanosomal activity against Trypanosoma cruzi Sylvio X-10 amastigotes infected in African green monkey Vero cells assessed as eradication of amastigotes after 72 hrs by Giemsa staining-based assay; settings: Sylvio X-10, Vero
[5] = tested on: Salmonella typhimurium; test: Mutagenic activity in Salmonella typhimurium TA98 at 3.1 to 250 ug/plate by Ames test; format: toxicity, organism-based; settings: salmonella enterica subsp. enterica serovar typhimurium; method in brief: as §1
[6] = tested on: Trypanosoma cruzi; test: Antitrypanosomal activity against Trypanosoma cruzi Sylvio X-10 amastigotes infected in African green monkey Vero cells assessed as eradication of amastigotes after 5 days by Giemsa staining-based assay; format: functional, organism-based; settings: Sylvio X-10, Vero, 120 h
Method in brief: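 VERO cells in RPMI 1640 with 10% hiFCS were allowed to adhere for 24 h at 37 °C in 5% CO₂, then infected with tissue-derived trypomastigotes at 10:1. Free parasites were washed off after 24 h, and cultures were treated at five compound doses (text gives 72 h / 5 days). Cultures were methanol-fixed and Giemsa-stained, and infected cells were counted among 300. Quadruplicates were run in three independent experiments. IC50/IC90 were obtained by sigmoidal regression.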

[7] = Selectivity index, ratio of IC50 for African green monkey Vero cells to IC50 for Trypanosoma cruzi Sylvio X-10 amastigotes; format: toxicity, cell-based; settings: read-out: Ratio IC50
Method in brief: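 VERO cytotoxicity: cells exposed 48 h at 37 °C, 5% CO2 to serial dilutions from a maximum of 2000 μM (DMSO stocks; DMSO <0.1% control); growth inhibition read by MTT at 570 nm. Amastigote IC50: Sylvio X-10-infected VERO cells, five doses, infected cells counted among 300 (Giemsa), quadruplicate, three experiments, sigmoidal fit. SI = IC50 VERO / IC50 amastigote.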

[8] = tested on: Salmonella typhimurium; test: Mutagenic activity in Salmonella typhimurium TA98 at 0.04 to 4 ug/plate by Ames test in presence of mouse liver S9 fraction; format: toxicity, organism-based; settings: salmonella enterica subsp. enterica serovar typhimurium; method in brief: as §1
[9] = tested on: Salmonella typhimurium; test: Mutagenic activity in Salmonella typhimurium TA98 at 0.04 to 4 ug/plate by Ames test; format: toxicity, organism-based; settings: salmonella enterica subsp. enterica serovar typhimurium; method in brief: as §1
[10] = Selectivity index, ratio of IC50 for human RBC to IC50 for Trypanosoma cruzi Tulahuen 2 epimastigotes
Method in brief: (§2)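 Hemolysis: washed human erythrocytes (2% w/v in PBS) incubated 24 h at 37 °C with compound at final 50, 100 and 200 μM. Ten replicates per concentration. Hemoglobin release read at 405 nm against water lysis as 100%; amphotericin B 1.5 μM was the positive control. SI = IC50 red cells / parasite IC50 (Sylvio X-10 amastigotes or Tulahuen 2 epimastigotes).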

[11] = tested on: Salmonella typhimurium; test: Mutagenic activity in Salmonella typhimurium TA98 at 0.05 to 4 ug/plate by Ames test in presence of mouse liver S9 fraction; format: toxicity, organism-based; settings: salmonella enterica subsp. enterica serovar typhimurium; method in brief: as §1
[12] = tested on: Salmonella typhimurium; test: Mutagenic activity in Salmonella typhimurium TA98 at 0.05 to 4 ug/plate by Ames test; format: toxicity, organism-based; settings: salmonella enterica subsp. enterica serovar typhimurium; method in brief: as §1
[13] = tested on: Salmonella typhimurium; test: Mutagenic activity in Salmonella typhimurium TA1535 at […] ug/plate by Ames test; format: toxicity, organism-based; settings: salmonella enterica subsp. enterica serovar typhimurium
Method in brief: (§3)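 Direct plate incubation on minimal glucose agar (Vogel-Bonner E). Compound toxicity to the bacteria was checked first. DMSO solutions were tested at five consecutive 3-fold dilutions, starting from the highest non-toxic dose, in triplicate, without metabolic activation. DMSO served as negative control. Revertants were counted manually; mutagenic = revertants at least double the negative control at two or more consecutive doses.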

[14] = tested on: Salmonella typhimurium; test: Mutagenic activity in Salmonella typhimurium TA102 at […] ug/plate by Ames test in presence of mouse liver S9 fraction; format: toxicity, organism-based; settings: salmonella enterica subsp. enterica serovar typhimurium
Method in brief: (§4)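 Plate-incorporation Ames test on minimal glucose agar with 500 μL Aroclor-treated mouse liver S9 added. DMSO solutions were tested at five consecutive 3-fold dilutions from the highest non-toxic dose, in triplicate, with a DMSO negative control. Revertants were counted manually; a compound was scored mutagenic when revertants were at least twice the negative control for two or more consecutive doses.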

[15] = Stability of the compound in aqueous solution assessed as compound remaining at 1 mM at pH 1 after 1 hr by TLC analysis; format: physicochemical; settings: read-out: Stability
Method in brief: (§5)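 DMSO stocks diluted to final 1 mM in KCl·HCl pH 1.0, citrate pH 6.0, Tris·HCl pH 7.4 or borax·HCl pH 9.0 buffer. Incubated 1 h at 37 °C, then ethyl acetate extracts checked by TLC for decomposition products.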

[16] = tested on: Salmonella typhimurium; test: Mutagenic activity in Salmonella typhimurium TA1537 at 0.03 to 0.2 ug/plate by Ames test; format: toxicity, organism-based; settings: salmonella enterica subsp. enterica serovar typhimurium; method in brief: as §3
[17] = tested on: Salmonella typhimurium; test: Mutagenic activity in Salmonella typhimurium TA102 at […] ug/plate by Ames test; format: toxicity, organism-based; settings: salmonella enterica subsp. enterica serovar typhimurium; method in brief: as §3
[18] = tested on: Salmonella typhimurium; test: Mutagenic activity in Salmonella typhimurium TA1535 at […] ug/plate by Ames test in presence of mouse liver S9 fraction; format: toxicity, organism-based; settings: salmonella enterica subsp. enterica serovar typhimurium; method in brief: as §4
[19] = Stability of the compound in aqueous solution assessed as compound remaining at 1 mM at pH 6 after 1 hr by TLC analysis; format: physicochemical; settings: aqueous solution, pH 6; read-out: Stability; method in brief: as §5
[20] = tested on: Salmonella typhimurium; test: Mutagenic activity in Salmonella typhimurium TA98 at 6 to 500 ug/plate by Ames test in presence of mouse liver S9 fraction; format: toxicity, organism-based; settings: salmonella enterica subsp. enterica serovar typhimurium; method in brief: as §1
[21] = tested on: Salmonella typhimurium; test: Mutagenic activity in Salmonella typhimurium TA1537 at 0.03 to 0.2 ug/plate by Ames test in presence of mouse liver S9 fraction; format: toxicity, organism-based; settings: salmonella enterica subsp. enterica serovar typhimurium, in the assay text read “0.003 to 0.2 ug/plate” for “0.03 to 0.2 ug/plate”; method in brief: as §4
[22] = Stability of the compound in aqueous solution assessed as compound remaining at 1 mM at pH 7.4 after 1 hr by TLC analysis; format: physicochemical; settings: aqueous solution, pH 7.4; read-out: Stability; method in brief: as §5
[23] = tested on: Salmonella typhimurium; test: Mutagenic activity in Salmonella typhimurium TA100 at 3.09 to 250 ug/plate by Ames test; format: toxicity, organism-based; settings: salmonella enterica subsp. enterica serovar typhimurium; method in brief: as §3
[24] = Stability of the compound in aqueous solution assessed as compound remaining at 1 mM at pH 9 after 1 hr by TLC analysis; format: physicochemical; settings: aqueous solution, pH 9; read-out: Stability; method in brief: as §5
[25] = tested on: Salmonella typhimurium; test: Mutagenic activity in Salmonella typhimurium TA100 at 3.09 to 250 ug/plate by Ames test in presence of mouse liver S9 fraction; format: toxicity, organism-based; settings: salmonella enterica subsp. enterica serovar typhimurium; method in brief: as §4
[26] = tested on: Salmonella typhimurium; test: Mutagenic activity in Salmonella typhimurium TA98 at 6 to 500 ug/plate by Ames test; format: toxicity, organism-based; settings: salmonella enterica subsp. enterica serovar typhimurium; method in brief: as §1
[27] = tested on: Salmonella typhimurium; test: Mutagenic activity in Salmonella typhimurium TA98 at 0.02 to 2 ug/plate by Ames test; format: toxicity, organism-based; settings: salmonella enterica subsp. enterica serovar typhimurium; method in brief: as §3
[28] = Selectivity index, ratio of IC50 for human RBC to IC50 for Trypanosoma cruzi Sylvio X-10 amastigotes; method in brief: as §2
[29] = tested on: Salmonella typhimurium; test: Mutagenic activity in Salmonella typhimurium TA98 at 0.02 to 2 ug/plate by Ames test in presence of mouse liver S9 fraction; format: toxicity, organism-based; settings: salmonella enterica subsp. enterica serovar typhimurium; method in brief: as §4

SMILES: Br.C=CCn1c(-c2ccc(Cl)cc2)cs\c1=N/N=C/C=C/C=C/c1cccs1
Activity [3]: Non-toxic | IC90 [4]: > 25 µM | Activity [5]: Non-toxic | IC50 [6]: > 25 µM | IC50 [1]: 11 µM

SMILES: S=C(N/N=C/c1cccs1)Nc1ccccc1
IC50 [1]: 4.7 µM | Ratio IC50 [10]: 21

SMILES: C=CCn1c(C)cs/c1=N/N=C/C=C/c1ccco1
IC90 [4]: 51 µM | Activity [13]: Non-toxic | Activity [14]: Non-toxic | remaining at 1 h, 1000 µM [15]: 90% | Activity [16]: Non-toxic | IC50 [6]: 6.3 µM | Activity [17]: Non-toxic | IC50 [1]: > 25 µM | Activity [18]: Non-toxic | remaining at 1 h, 1000 µM [19]: > 95% | Activity [20]: Non-toxic | Activity [21]: Non-toxic | remaining at 1 h, 1000 µM [22]: > 95% | Activity [23]: Non-toxic | remaining at 1 h, 1000 µM [24]: > 95% | Activity [25]: Non-toxic | Activity [26]: Non-toxic

More lines, main results first:

IC50 [1]: 4.9 µM
SMILES: O=[N+]([O-])c1ccc(/C=N/N=c2\[nH]c(-c3ccc(Cl)cc3)cs2)s1
inhibition at 48 h, 25 µM [2]: > 50%

IC50 [6]: 8.2 µM | IC50 [1]: 3.3 µM
SMILES: C=CCn1c(-c2ccc([N+](=O)[O-])cc2)cs\c1=N/N=C/C=C/c1ccc([N+](=O)[O-])s1
selectivity ratio [7]: 13 | Activity [8]: Toxic | Activity [9]: Toxic

IC90 [4]: 15.9 µM | IC50 [6]: 5 µM | IC50 [1]: 12 µM
SMILES: C=CCNc1nnc(-c2ccc([N+](=O)[O-])s2)s1
selectivity ratio [7]: 50 | Activity [11]: Non-toxic | Activity [12]: Non-toxic

IC50 [6]: 2.8 µM | IC50 [1]: 1.3 µM
SMILES: C=CCN1C(=O)CS\C1=N/N=C/C=C/c1ccc([N+](=O)[O-])s1
Activity [27]: Toxic | selectivity ratio [7]: 80 | Ratio IC50 [28]: 28 | Activity [29]: Non-toxic
